Laboratory results taken from ChEMBL document CHEMBL1122125, “Synthesis and in vivo antitumor activity of potential 5-fluorouracil prodrugs” (1982).

Experiments:
Assay type in all cases: functional
Mus musculus [1] = test: Antitumor activity was determined for average 7-day weight change against P-388 leukemia in mice at a dose of 300 mg/kg
Summary of the method: (§1)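 Male B6D2F1J mice given 10⁶ P-388 cells ip on day 0, then treated ip once daily on days 1-4 (qd × 4), 5 mice per dose group. Compounds dosed in sterile saline, except one lipophilic thioether given in 10% Tween 80. Mice weighed on days 1 and 7; mean weight per mouse on day 1 and 7-day weight change reported in g and as percent.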

Mus musculus [2] = test: Antitumor activity was determined for average 7-day weight change against P-388 leukemia in mice at a dose of 340 mg/kg; summary of the method: as §1
Mus musculus [3] = test: Antitumor activity was determined for average 7-day weight change against P-388 leukemia in mice at a dose of 600 mg/kg; summary of the method: as §1
Mus musculus [4] = test: Antitumor activity was determined for average 7-day weight change against P-388 leukemia in mice at a dose of 680 mg/kg; summary of the method: as §1
Mus musculus [5] = test: Antitumor activity was determined for average weight on day 1 against P-388 leukemia in mice at a dose of 300 mg/kg
Summary of the method: (§2)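 Male B6D2F1J mice, groups of 5, inoculated ip with 10⁶ P-388 cells on day 0. Drug given ip on days 1-4 (qd × 4) in sterile saline, or in 10% Tween 80 for the poorly water-soluble thioether. Average weight per mouse recorded on day 1, with reweighing on day 7 for percent weight change. Untreated control groups had 10-17 animals per experiment.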

Mus musculus [6] = test: Antitumor activity was determined for average weight on day 1 against P-388 leukemia in mice at a dose of 340 mg/kg; summary of the method: as §2
Mus musculus [7] = test: Antitumor activity was determined for average weight on day 1 against P-388 leukemia in mice at a dose of 600 mg/kg; summary of the method: as §2
Mus musculus [8] = test: Antitumor activity was determined for average weight on day 1 against P-388 leukemia in mice at a dose of 680 mg/kg; summary of the method: as §2
Mus musculus [9] = test: Antitumor activity was determined for average 7-day weight change against P-388 leukemia in mice at a dose of 85 mg/kg; summary of the method: as §1
Mus musculus [10] = test: Antitumor activity was determined for average weight on day 1 against P-388 leukemia in mice at a dose 150 of mg/kg; summary of the method: as §1
Mus musculus [11] = test: Antitumor activity was determined for average weight on day 1 against P-388 leukemia in mice at a dose 75 of mg/kg; summary of the method: as §1
Mus musculus [12] = test: Antitumor activity was determined for average weight on day 1 against P-388 leukemia in mice at a dose of 170 mg/kg; summary of the method: as §2
Mus musculus [13] = test: Percent increase in life span against P-388 leukemia in mice was determined at a dose of 600 mg/kg; details: P388
Summary of the method: (§3)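 Male B6D2F1J mice, 5 per dose group, received 10⁶ P-388 cells ip on day 0. Dosing was ip qd × 4 on days 1-4 in sterile saline, or 10% Tween 80 for the butyl thioether. Median survival times of treated (T) and untreated control (C, 10-17 mice) groups were compared: %ILS = [(T/C) − 1]100. Weights taken on days 1 and 7.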

Mus musculus [14] = test: Percent increase in life span against P-388 leukemia in mice was determined at a dose of 680 mg/kg; details: P388; summary of the method: as §3
Mus musculus [15] = test: Percent increase in life span against P-388 leukemia in mice was determined at a dose of 75 mg/kg; details: P388; summary of the method: as §3
Mus musculus [16] = test: Percent increase in life span against P-388 leukemia in mice was determined at a dose of 85 mg/kg; details: P388; summary of the method: as §3
Mus musculus [17] = test: Antitumor activity was determined for average 7-day weight change against P-388 leukemia in mice at a dose of 170 mg/kg; summary of the method: as §1
Mus musculus [18] = test: Percent increase in life span against P-388 leukemia in mice was determined at a dose of 170 mg/kg; details: P388; summary of the method: as §3
Mus musculus [19] = test: Percent increase in life span against P-388 leukemia in mice was determined at a dose of 300 mg/kg; details: P388; summary of the method: as §3
Mus musculus [20] = test: Antitumor activity was determined for survival range of mice against P-388 leukemia in mice at a dose of 680 mg/kg
Summary of the method: (§4)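 Male B6D2F1J mice implanted ip with 10⁶ P-388 cells on day 0; test agents given ip on days 1–4 (qd × 4) in sterile saline, or in 10% Tween 80 for the lipophilic thioether. Groups of 5 treated mice, with 10–17 untreated controls per experiment. Mice weighed on days 1 and 7 to give the 7-day weight change in g and %. Survival recorded in days as median and range.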

Mus musculus [21] = test: Antitumor activity was determined for median survival of mice against P-388 leukemia in mice at a dose of 150 mg/kg; summary of the method: as §4
Mus musculus [22] = test: Antitumor activity was determined for median survival of mice against P-388 leukemia in mice at a dose of 170 mg/kg; summary of the method: as §4
Mus musculus [23] = test: Antitumor activity was determined for median survival of mice against P-388 leukemia in mice at a dose of 680 mg/kg; summary of the method: as §4
Mus musculus [24] = test: Antitumor activity was determined for median survival of mice against P-388 leukemia in mice at a dose of 75 mg/kg; summary of the method: as §4
Mus musculus [25] = test: Antitumor activity was determined for median survival of mice against P-388 leukemia in mice at a dose of 85 mg/kg; summary of the method: as §4
Mus musculus [26] = test: Antitumor activity was determined for survival range of mice against P-388 leukemia in mice at a dose of 150 mg/kg; summary of the method: as §4
Mus musculus [27] = test: Antitumor activity was determined for survival range of mice against P-388 leukemia in mice at a dose of 300 mg/kg; summary of the method: as §4
Mus musculus [28] = test: Antitumor activity was determined for survival range of mice against P-388 leukemia in mice at a dose of 340 mg/kg; summary of the method: as §4
Mus musculus [29] = test: Antitumor activity was determined for median survival of mice against P-388 leukemia in mice at a dose of 600 mg/kg; summary of the method: as §4
Mus musculus [30] = test: Antitumor activity was determined for median survival of mice against P-388 leukemia in mice at a dose of 340 mg/kg; summary of the method: as §4
Mus musculus [31] = test: Antitumor activity was determined for 7-day average percent weight change against P-388 leukemia in mice at a dose of 150 mg/kg; summary of the method: as §1
Mus musculus [32] = test: Antitumor activity was determined for 7-day average percent weight change against P-388 leukemia in mice at a dose of 170 mg/kg; summary of the method: as §1
Mus musculus [33] = test: Antitumor activity was determined for 7-day average percent weight change against P-388 leukemia in mice at a dose of 340 mg/kg; summary of the method: as §1
Mus musculus [34] = test: Antitumor activity was determined for 7-day average percent weight change against P-388 leukemia in mice at a dose of 75 mg/kg; summary of the method: as §1
Mus musculus [35] = test: Antitumor activity was determined for 7-day average percent weight change against P-388 leukemia in mice at a dose of 85 mg/kg; summary of the method: as §1
L1210 = test: Evaluated for cytotoxicity against L1210 mouse leukemia cells; details: read-out: ID50 (the source's name)
Summary of the method: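 L1210 murine leukemia cells in Eagle's minimal essential medium with 15% fetal calf serum, streptomycin (100 μg/mL), penicillin (100 units/mL) and 0.05 mM 2-mercaptoethanol. Cells counted by Coulter counter after 48 h exposure. ID50 is the 50% growth-inhibitory dose. Triplicate assays, standard deviation ±10%.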

Mus musculus [36] = test: Antitumor activity was determined for median survival of mice against P-388 leukemia in mice at a dose of 300 mg/kg; summary of the method: as §4

Which Average weight (Mus musculus [1]) does the source give for `CC[C@H]1OC(n2cc(F)c(=O)[nH]c2=O)[C@H](O)[C@@H]1O` (some centres not stated) here?
The Average weight was 0.6 g mouse-1.

And the Average weight (Mus musculus [2])?
The Average weight was 1.4 g mouse-1.

What about the Average weight (Mus musculus [3]) of the same compound?
The Average weight was -2.4 g mouse-1.

And the Average weight (Mus musculus [4])?
Its Average weight is -1.4 g mouse-1.

And the Average weight (Mus musculus [5])?
The Average weight was 23.2 g mouse-1.

And the Average weight (Mus musculus [6])?
Its Average weight is 27.8 g mouse-1.

What about the Average weight (Mus musculus [7]) of the same compound?
The Average weight was 23.2 g mouse-1.

What about the Average weight (Mus musculus [8]) of the same compound?
Its Average weight is 25.8 g mouse-1.

What about the Average weight (Mus musculus [9]) of the same compound?
Its Average weight is 1.2 g mouse-1.

And the Average weight (Mus musculus [10])?
The Average weight was 25.8 g mouse-1.

And the Average weight (Mus musculus [11])?
The Average weight was 21.8 g mouse-1.

What about the Average weight (Mus musculus [12]) of the same compound?
Its Average weight is 26.4 g mouse-1.

And the ILS at 600 mg/kg (Mus musculus [13])?
Its ILS at 600 mg/kg is 63%.

And the ILS at 680 mg/kg (Mus musculus [14])?
The ILS at 680 mg/kg was 54%.

What about the ILS at 75 mg/kg (Mus musculus [15]) of the same compound?
Its ILS at 75 mg/kg is 36%.

What about the ILS at 85 mg/kg (Mus musculus [16]) of the same compound?
Its ILS at 85 mg/kg is 18%.

What about the Average weight (Mus musculus [17]) of the same compound?
The Average weight was 1.6 g mouse-1.

And the ILS at 170 mg/kg (Mus musculus [18])?
The ILS at 170 mg/kg was 27%.

And the ILS at 300 mg/kg (Mus musculus [19])?
Its ILS at 300 mg/kg is 54%.

And the Survival range (Mus musculus [20])?
The Survival range was 16.

What about the Survival median (Mus musculus [21]) of the same compound?
Its Survival median is 17.

What about the Survival median (Mus musculus [22]) of the same compound?
Its Survival median is 14.

What about the Survival median (Mus musculus [23]) of the same compound?
The Survival median was 17.

What about the Survival median (Mus musculus [24]) of the same compound?
The Survival median was 15.

What about the Survival median (Mus musculus [25]) of the same compound?
The Survival median was 13.

And the Survival range (Mus musculus [26])?
The Survival range was 15.

What about the Survival range (Mus musculus [27]) of the same compound?
Its Survival range is 17.

And the Survival range (Mus musculus [28])?
The Survival range was 15.

What about the Survival median (Mus musculus [29]) of the same compound?
Its Survival median is 18.

And the Survival median (Mus musculus [30])?
Its Survival median is 16.

And the Weight change (Mus musculus [31])?
The Weight change was 7%.

And the Weight change (Mus musculus [32])?
Its Weight change is 6%.

What about the Weight change (Mus musculus [33]) of the same compound?
Its Weight change is 5%.

And the Weight change (Mus musculus [34])?
The Weight change was 9%.

What about the Weight change (Mus musculus [35]) of the same compound?
Its Weight change is 5%.

And the IC50 (L1210)?
Its IC50 is 19 µM.

What about the Survival median (Mus musculus [36]) of the same compound?
The Survival median was 17.
